Measurements reported in ChEMBL document CHEMBL3758120, “Synthesis and Mechanism Studies of 1,3-Benzoazolyl Substituted Pyrrolo[2,3-b]pyrazine Derivatives as Nonintercalative Topoisomerase II Catalytic Inhibitors” (J Med Chem, 2016).
Activity calls are given as the source filed them. No cut-off for these calls is given here.

Test system: Escherichia coli
Assay: Binding affinity to Escherichia coli pBR322 DNA assessed as intercalation of pBR322 DNA at 0.1 to 100 uM by fluorescence based ethidium bromide displacement assay
In short: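 Increasing concentrations added to 20 nM pBR322 plasmid with 2.5 μM ethidium bromide in 10 mM HEPES pH 7.9, 100 mM KCl, 5 mM MgCl2, 0.1 mM EDTA. Fluorescence emission spectra recorded (excitation 510 nm, emission max 595 nm) at each concentration; mAMSA used as intercalating reference.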

CN(C)CCCCn1c(N)c(-c2nc3ccccc3[nH]2)c2nc(C#N)c(C#N)nc21
inhibition: inactive
